The results in this text go back to ChEMBL document CHEMBL4020827, “Targeting Multiple Effector Pathways in Pancreatic Ductal Adenocarcinoma with a G-Quadruplex-Binding Small Molecule” (J Med Chem, 2018).

In series [1] the test system is MIA PaCa-2. As to the kind of experiment: Effect on PIK3R2 gene expression in human MIAPaCa2 cells at 400 nM after 6 hrs by RNA sequence analysis relative to control. The format is functional.
For series [2], the system named is MIA PaCa-2. As to the kind of experiment: Effect on GLI2 gene expression in human MIAPaCa2 cells at 400 nM after 24 hrs by RNA sequence analysis relative to control. It counts as functional. In short, it runs like this:
(§1)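 PANC-1 (0.35 x 10^6) or MIA PaCa-2 (1.5 x 10^6) cells seeded overnight in 60 mm plates, then exposed to 400 nM compound for 6 or 24 h; untreated cells as controls. Cells were mycoplasma-free and STR-certified. Differential expression by RNA-seq, called at FDR < 0.1.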

Series [3] has as its system MIA PaCa-2. As to the kind of experiment: Growth inhibition of human MIAPaCa2 cells after 96 hrs by SRB assay. The format is functional, cell-based. The following applies: MIA PaCa-2, 96 h. Summed up:
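Cell lines kept at 37 °C, 5% CO2 in medium with 10% FBS and 2 mM L-glutamine. Compound dissolved in water, filter-sterilised, 10 mM stock diluted into media. Growth read by 96 h sulforhodamine B assay, absorbance at 540 nm. IC50 taken from mean absorbance per concentration as % of untreated wells, >3 individual determinations with standard deviations.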
On the technique in general: Sulforhodamine B stains cellular protein and so reports cell mass.

Series [4] relates to PANC-1. As to the kind of experiment: Effect on PFKFB4 gene expression in human PANC1 cells at 400 nM after 6 hrs by RNA sequence analysis relative to control. The format is functional.
In series [5] the test system is PANC-1. As to the kind of experiment: Effect on PFKL gene expression in human PANC1 cells at 400 nM after 6 hrs by RNA sequence analysis relative to control. The format is functional.
In series [6] the test system is MIA PaCa-2. As to the kind of experiment: Effect on MAPK11 gene expression in human MIAPaCa2 cells at 400 nM after 6 hrs by RNA sequence analysis relative to control. The format is functional.
The test system of series [7] is PANC-1. As to the kind of experiment: Effect on PLXNA1 gene expression in human PANC1 cells at 400 nM after 24 hrs by RNA sequence analysis relative to control. The format is functional.
Series [8] has as its system MIA PaCa-2. As to the kind of experiment: Effect on SHC2 gene expression in human MIAPaCa2 cells at 400 nM after 24 hrs by RNA sequence analysis relative to control. It counts as functional. In short, it runs like this: (§2)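 RNA-seq: cells seeded overnight in 60 mm plates (PANC-1 0.35 x 10^6, MIA PaCa-2 1.5 x 10^6 cells/well), then exposed to 400 nM compound for 6 or 24 h against untreated controls. Cell lines mycoplasma-free by RNA-capture ELISA and STR-profiled. Differentially expressed genes called at FDR < 0.1.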

Series [9] relates to PANC-1. As to the kind of experiment: Effect on SMO gene expression in human PANC1 cells at 400 nM after 6 hrs by RNA sequence analysis relative to control. The format is functional. In short, it runs like this: as §2
The subject of series [10] is MIA PaCa-2. As to the kind of experiment: Effect on IQSEC1 gene expression in human MIAPaCa2 cells at 400 nM after 24 hrs by RNA sequence analysis relative to control. The format is functional. In short, it runs like this: as §1
A short description of series [11]: Toxicity in iv dosed CD-1 nude mouse assessed as death measured up to 72 hrs. The format is organism-based. The following applies: in vivo. In short, it runs like this: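 CD1 nude mice, two per group, given single IV doses in saline (10, 20, 30, 35, 40, 45, 50 and 60 mg/kg), with repeat dosing weekly. Watched for adverse effects for up to 72 h. Tolerated dose taken as highest cohort in which all mice survived without observed ill-effects.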

For series [12], the system named is MIA PaCa-2. As to the kind of experiment: Effect on PARD6A gene expression in human MIAPaCa2 cells at 400 nM after 24 hrs by RNA sequence analysis relative to control. It counts as functional.
Series [13] concerns MIA PaCa-2. As to the kind of experiment: Effect on IGF2 gene expression in human MIAPaCa2 cells at 400 nM after 24 hrs by RNA sequence analysis relative to control. The format is functional. Summed up:
as §1

Series [14] deals with PANC-1. As to the kind of experiment: Effect on ARF6 gene expression in human PANC1 cells at 400 nM after 6 hrs by RNA sequence analysis relative to control. The format is functional. Summed up: as §1
In series [15] the test system is PANC-1. As to the kind of experiment: Effect on PIK3R2 gene expression in human PANC1 cells at 400 nM after 24 hrs by RNA sequence analysis relative to control. It counts as functional.
Series [16] deals with MIA PaCa-2. As to the kind of experiment: Effect on PFKL gene expression in human MIAPaCa2 cells at 400 nM after 6 hrs by RNA sequence analysis relative to control. The format is functional.
The nature of series [17]: Selectivity ratio of IC50 for human MCF7 cells to IC50 for human MIAPaCa2 cells. The format is functional.

As a reminder, the IC50 is the point on the concentration scale where inhibition reaches its midpoint. Low values mean higher potency, high ones lower potency. Regarding `O=C1c2ccc3c4c(c(NCCN5CCCC5)cc(c24)C(=O)N1CCCN1CCOCC1)C(=O)N(CCCN1CCOCC1)C3=O`, the log2FC is reported as -0.55 with MIA PaCa-2 [1]; -1.24 with MIA PaCa-2 [2]; -0.57 in the series with PANC-1 [4]; -0.21 in the series with PANC-1 [5]; -0.53 in the series on MIA PaCa-2 [6]; -1.5 with PANC-1 [7]. Further, the log2FC in the series with MIA PaCa-2 [8] is listed as -1.96; in the series on PANC-1 [9], -0.92; in the series with MIA PaCa-2 [10], -0.53; with MIA PaCa-2 [12], -1.4; with MIA PaCa-2 [13] it was 0.72; in the series on PANC-1 [14], -0.74. Further, the values for the log2FC in the series with PANC-1 [15] and in the series with MIA PaCa-2 [16] were -0.88 and 0, respectively. In addition, inhibition in the series on MIA PaCa-2 [3] was half-maximal at 7 nM (IC50). Also, in series [11], the MTD at 72 h lay within 45 to 50 mg/kg. Further, the “Ratio IC50” value in series [17] is on record as over 20.
